The subject of one experiment is MCF7. The experiment can be described thus: Antiproliferative activity against human MCF7 cells incubated for 48 hrs by sulforhodamine B assay. The experiment is classed as functional, cell-based. To be noted: MCF7, 48 h. The gist of the method: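 MCF-7 cells (1 × 10⁵ cells/mL) attached 24 h in MEM with 10% FBS, 37 °C, 5% CO2. Exposed to serial dilutions, DMSO final <0.1%, for 48 h. TCA (50%) fixation, sulforhodamine B staining, IC50 determined. Three independent sets.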

A further experiment deals with HeLa. Description: Antiproliferative activity against human HeLa cells incubated for 24 hrs by sulforhodamine B assay. Format: functional, cell-based. The gist of the method: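 HeLa cells (1 × 10⁵ cells/mL) attached 24 h in MEM with 10% FBS, 37 °C, 5% CO2. Then treated with serial dilutions, DMSO final <0.1%, for 24 h. Fixed with 50% TCA, sulforhodamine B read-out, IC50 derived. Three independent experiments.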

Experiment [1] is described as follows: Inhibition of goat brain tubulin assembly incubated for 10 mins by spectrophotometry. More on the design: species or system Ovis aries. The gist of the method: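 Goat brain tubulin (12 μM; glutamate-purified, >97% pure) held 10 min on ice with compound in 25 mM PIPES, 1 mM EGTA, 3 mM MgCl2, 1 M glutamate. Then 1 mM GTP added. Assembly followed at 350 nm, 37 °C, for 20 min. Three independent experiments.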

The record followed here is ChEMBL document CHEMBL4428028, “Novel Combretastatin-2-aminoimidazole Analogues as Potent Tubulin Assembly Inhibitors: Exploration of Unique Pharmacophoric Impact of Bridging Skeleton and Aryl Moiety” (J Med Chem, 2016).

For `COc1cc(-c2nc(N)[nH]c2-c2cccc(N)c2)cc(OC)c1OC`, the results for the IC50 in the experiment on MCF7 and with HeLa were 6 µM and 8 µM, respectively.

`COc1cc(-c2nc(N)[nH]c2-c2ccc(F)cc2)cc(OC)c1OC`: the figures for the IC50 in the experiment with MCF7 and with HeLa were 3 µM and 3.4 µM, respectively.

Consider `COc1ccc(-c2[nH]c(N)nc2-c2cc(OC)c(OC)c(OC)c2)cc1`, for which the IC50 was 0.174 µM in the experiment on MCF7, 0.166 µM in the experiment on HeLa and 13 µM in experiment [1].

For `COc1ccc(-c2[nH]c(N)nc2-c2cc(OC)c(OC)c(OC)c2)cc1O`, the concentration for half-maximal inhibition (IC50) in the experiment with MCF7 was determined as 0.22 µM; with HeLa, 0.39 µM.

As to `COc1cc(-c2nc(N)[nH]c2-c2cc(OC)c(OC)c(OC)c2)cc(OC)c1OC`, the half-inhibitory concentration (IC50) with MCF7 turned out to be 12 µM; with HeLa, 8 µM.

For `COc1cc(-c2nc(N)[nH]c2-c2ccc3[nH]ccc3c2)cc(OC)c1OC`, the IC50 with MCF7 was found to be 8 µM; in the experiment with HeLa it was 3 µM.

As to `COc1cccc(-c2[nH]c(N)nc2-c2cc(OC)c(OC)c(OC)c2)c1`, the figures for the concentration for half-maximal inhibition (IC50) in the experiment with MCF7 and with HeLa were 18 µM and 14 µM, respectively.

`COc1cc(-c2nc(N)[nH]c2-c2cccc(O)c2)cc(OC)c1OC`: the IC50 in the experiment on MCF7 turned out to be 53 µM; in the experiment on HeLa, 18 µM.
